Results published in ChEMBL document CHEMBL4261522, “Discovery of potential antifungal triazoles: design, synthesis, biological evaluation, and preliminary antifungal mechanism exploration” (Medchemcomm, 2017).
Converted amounts (≈) assume the structure as drawn. The source made the active and inactive calls. No cut-off for these calls is given here.

Columns and labels:
Kregervanrija fluxuum [1] = assay: Antifungal activity against Candida mycoderma by two-fold serial dilution method; type: functional
In short: (§1)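 MIC by standard two-fold serial dilution in 96-well microplates following NCCLS guidelines. Strains were supplied by Southwest University School of Pharmaceutical Sciences and Third Military Medical University College of Pharmacy.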

Saccharomyces cerevisiae [2] = assay: Antifungal activity against Saccharomyces cerevisiae by two-fold serial dilution method; type: functional; in short: as §1
Cyberlindnera jadinii [3] = assay: Antifungal activity against Candida utilis by two-fold serial dilution method; type: functional; settings: Williopsis jadinii; in short: as §1
Aspergillus flavus [4] = assay: Potency index, ratio of fluconazole MIC to compound MIC for Aspergillus flavus by two-fold serial dilution method; type: functional
Aspergillus flavus [5] = assay: Antifungal activity against Aspergillus flavus by two-fold serial dilution method; type: functional; in short: as §1
Candida albicans = assay: Antifungal activity against Candida albicans by two-fold serial dilution method; type: functional; in short: as §1
Aspergillus flavus [6] = assay: Potency index, ratio of miconazole MIC to compound MIC for Aspergillus flavus by two-fold serial dilution method; type: functional
Saccharomyces cerevisiae [7] = assay: Potency index, ratio of miconazole MIC to compound MIC for Saccharomyces cerevisiae; type: functional
Kregervanrija fluxuum [8] = assay: Potency index, ratio of miconazole MIC to compound MIC for Candida mycoderma; type: functional
Calf thymus DNA [9] = assay: Binding affinity to calf thymus DNA assessed as hypochromic effect between compound and DNA by UV absorption spectral analysis; type: nucleic-acid assay; settings: Bos taurus
In short: (§2)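 UV absorption of the compound–DNA complex compared with the summed absorbance of free DNA and free compound. A measured value below the sum was read as hypochromism and one above it as hyperchromism.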

Calf thymus DNA [10] = assay: Binding affinity to calf thymus DNA assessed as iodide quenching by measuring Stern-Volmer quenching constant by fluorescence spectral analysis (reference value: 11.6 +/- 0.067 L/mol); type: nucleic-acid assay; settings: Bos taurus
In short: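 Fluorescence titration with KI as quencher, 0–12 × 10–3 mol L–1 in 2 × 10–3 mol L–1 steps. Compound at 1.0 × 10–5 mol L–1, alone or with DNA at 2.0 × 10–5 mol L–1. Run at 298 K with excitation at 290 nm. Quenching constant taken from a Stern–Volmer plot of F0/F against KI.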

Calf thymus DNA [11] = assay: Binding affinity to calf thymus DNA by UV absorption spectral analysis; type: nucleic-acid assay; settings: Bos taurus
Calf thymus DNA [12] = assay: Inhibition of neural red dye binding to calf thymus DNA by UV absorption spectral analysis; type: nucleic-acid assay; settings: Bos taurus
Calf thymus DNA [13] = assay: Binding affinity to calf thymus DNA assessed as hyperchromic effect between compound and DNA by UV absorption spectral analysis; type: nucleic-acid assay; settings: Bos taurus; in short: as §2
Cyberlindnera jadinii [14] = assay: Potency index, ratio of miconazole MIC to compound MIC for Candida utilis by two-fold serial dilution method; type: functional

Row | SMILES | MIC (Kregervanrija fluxuum [1]) | MIC (Saccharomyces cerevisiae [2]) | MIC (Cyberlindnera jadinii [3]) | Ratio (Aspergillus flavus [4]) | MIC (Aspergillus flavus [5]) | MIC (Candida albicans) | Ratio (Aspergillus flavus [6]) | Ratio (Saccharomyces cerevisiae [7]) | Ratio (Kregervanrija fluxuum [8]) | Activity (Calf thymus DNA [9]) | KSV (Calf thymus DNA [10]) | Activity (Calf thymus DNA [11]) | K (Calf thymus DNA [11]) | inhibition (Calf thymus DNA [12]) | Activity (Calf thymus DNA [13]) | Ratio (Cyberlindnera jadinii [14])
1 | Fc1ccc(COC(Cn2cncn2)c2ccc(F)cc2F)c(F)c1 (stereo unspecified) | 8 µg/mL (≈ 22.8 µM) | 4 µg/mL (≈ 11.4 µM) | 4 µg/mL (≈ 11.4 µM) | 16 | 16 µg/mL (≈ 45.5 µM) | 4 µg/mL (≈ 11.4 µM) | 16 | – | – | – | – | – | – | – | – | –
2 | OC(Cn1cncn1)c1ccc(F)cc1F (stereo unspecified) | 256 µg/mL (≈ 1140 µM) | > 256 µg/mL | 256 µg/mL (≈ 1140 µM) | – | > 256 µg/mL | 128 µg/mL (≈ 568 µM) | – | – | – | – | – | – | – | – | – | –
3 | Fc1ccc(C(Cn2cncn2)OCc2ccc(Cl)cc2)c(F)c1 (stereo unspecified) | 16 µg/mL (≈ 45.7 µM) | 16 µg/mL (≈ 45.7 µM) | 4 µg/mL (≈ 11.4 µM) | – | 8 µg/mL (≈ 22.9 µM) | 8 µg/mL (≈ 22.9 µM) | – | – | – | – | – | – | – | – | – | –
4 | Cc1cc(=O)oc2cc(OCCCCOC(Cn3cncn3)c3ccc(F)cc3F)ccc12 (stereo unspecified) | 2 µg/mL (≈ 4.39 µM) | 4 µg/mL (≈ 8.78 µM) | 16 µg/mL (≈ 35.1 µM) | – | 32 µg/mL (≈ 70.3 µM) | 4 µg/mL (≈ 8.78 µM) | – | – | – | – | – | – | – | – | – | –
5 | Fc1ccc(C(Cn2cncn2)OCc2ccccc2F)c(F)c1 (stereo unspecified) | 2 µg/mL (≈ 6 µM) | 16 µg/mL (≈ 48 µM) | 4 µg/mL (≈ 12 µM) | 8 | 32 µg/mL (≈ 96 µM) | 0.5 µg/mL (≈ 1.5 µM) | 8 | – | – | – | – | – | – | – | – | –
6 | CCCCCCCCCCCCOC(Cn1cncn1)c1ccc(F)cc1F (stereo unspecified) | > 256 µg/mL | 8 µg/mL (≈ 20.3 µM) | > 256 µg/mL | – | 128 µg/mL (≈ 325 µM) | > 256 µg/mL | – | 4 | – | – | – | – | – | – | – | –
7 | Cc1cc(=O)oc2cc(OCCOC(Cn3cncn3)c3ccc(F)cc3F)ccc12 (stereo unspecified) | 256 µg/mL (≈ 599 µM) | 128 µg/mL (≈ 299 µM) | 256 µg/mL (≈ 599 µM) | – | 256 µg/mL (≈ 599 µM) | 128 µg/mL (≈ 299 µM) | – | – | – | – | – | – | – | – | – | –
8 | Fc1ccc(C(Cn2c[n+](Cc3ccccc3F)cn2)OCc2ccccc2F)c(F)c1.[Cl-] (stereo unspecified) | 8 µg/mL | 32 µg/mL | 32 µg/mL | – | 64 µg/mL | 32 µg/mL | – | – | – | – | – | – | – | – | – | –
9 | Fc1ccc(C(Cn2cncn2)OCc2cccc(Cl)c2)c(F)c1 (stereo unspecified) | 16 µg/mL (≈ 45.7 µM) | 16 µg/mL (≈ 45.7 µM) | 8 µg/mL (≈ 22.9 µM) | – | 32 µg/mL (≈ 91.5 µM) | 16 µg/mL (≈ 45.7 µM) | – | – | – | – | – | – | – | – | – | –
10 | O=[N+]([O-])c1ccc(COC(Cn2cncn2)c2ccc(F)cc2F)cc1 (stereo unspecified) | > 256 µg/mL | > 256 µg/mL | > 256 µg/mL | – | > 256 µg/mL | > 256 µg/mL | – | – | – | – | – | – | – | – | – | –
11 | Clc1ccc(COC(Cn2ccnc2)c2ccc(Cl)cc2Cl)c(Cl)c1 (stereo unspecified) [MICONAZOLE] | 8 µg/mL (≈ 19.2 µM) | 32 µg/mL (≈ 76.9 µM) | 16 µg/mL (≈ 38.4 µM) | – | 256 µg/mL (≈ 615 µM) | 4 µg/mL (≈ 9.61 µM) | – | – | – | – | – | – | – | – | – | –
12 | Fc1ccc(C(Cn2cncn2)OCc2ccc(Cl)cc2Cl)c(F)c1 (stereo unspecified) | 16 µg/mL (≈ 41.6 µM) | 8 µg/mL (≈ 20.8 µM) | 4 µg/mL (≈ 10.4 µM) | 16 | 16 µg/mL (≈ 41.6 µM) | 8 µg/mL (≈ 20.8 µM) | 16 | – | – | – | – | – | – | – | – | –
13 | Fc1ccc(C(Cn2cncn2)OCCOC(Cn2cncn2)c2ccc(F)cc2F)c(F)c1 (stereo unspecified) | 256 µg/mL (≈ 537 µM) | 8 µg/mL (≈ 16.8 µM) | 8 µg/mL (≈ 16.8 µM) | – | 256 µg/mL (≈ 537 µM) | 64 µg/mL (≈ 134 µM) | – | – | – | – | – | – | – | – | – | –
14 | CCCOC(Cn1cncn1)c1ccc(F)cc1F (stereo unspecified) | 1 µg/mL (≈ 3.74 µM) | 64 µg/mL (≈ 239 µM) | 32 µg/mL (≈ 120 µM) | – | 128 µg/mL (≈ 479 µM) | 4 µg/mL (≈ 15 µM) | – | – | 8 | – | – | – | – | – | – | –
15 | Fc1ccc(C(Cn2cncn2)OCc2ccc(Cl)c(Cl)c2)c(F)c1 (stereo unspecified) | 4 µg/mL (≈ 10.4 µM) | 0.5 µg/mL (≈ 1.3 µM) | 1 µg/mL (≈ 2.6 µM) | 32 | 8 µg/mL (≈ 20.8 µM) | 1 µg/mL (≈ 2.6 µM) | 32 | 64 | – | Active | 10.7 L/mol | Dose-dependent effect | 1.04 ×10⁴ L/mol | Dose-dependent effect | – | –
16 | CCCCCCOC(Cn1cncn1)c1ccc(F)cc1F (stereo unspecified) | 32 µg/mL (≈ 103 µM) | 32 µg/mL (≈ 103 µM) | 16 µg/mL (≈ 51.7 µM) | – | 32 µg/mL (≈ 103 µM) | 64 µg/mL (≈ 207 µM) | – | – | – | – | – | – | – | – | – | –
17 | Cc1cc(=O)oc2cc(OCCCCCCOC(Cn3cncn3)c3ccc(F)cc3F)ccc12 (stereo unspecified) | 1 µg/mL (≈ 2.07 µM) | 16 µg/mL (≈ 33.1 µM) | 16 µg/mL (≈ 33.1 µM) | – | 16 µg/mL (≈ 33.1 µM) | 2 µg/mL (≈ 4.14 µM) | – | – | – | – | – | Dose-dependent effect | 5.06 ×10⁴ L/mol | Dose-dependent effect | Active | –
18 | Fc1ccc(COC(Cn2c[n+](Cc3ccc(F)cc3F)cn2)c2ccc(F)cc2F)c(F)c1.[Cl-] (stereo unspecified) | > 256 µg/mL | 128 µg/mL | > 256 µg/mL | – | > 256 µg/mL | > 256 µg/mL | – | – | – | – | – | – | – | – | – | –
19 | OC(Cn1cncn1)(Cn1cncn1)c1ccc(F)cc1F [FLUCONAZOLE] | 4 µg/mL (≈ 13.1 µM) | 16 µg/mL (≈ 52.2 µM) | 8 µg/mL (≈ 26.1 µM) | – | 256 µg/mL (≈ 836 µM) | 1 µg/mL (≈ 3.27 µM) | – | – | – | – | – | – | – | – | – | –
20 | CCCCOC(Cn1cncn1)c1ccc(F)cc1F (stereo unspecified) | 64 µg/mL (≈ 228 µM) | 128 µg/mL (≈ 455 µM) | 8 µg/mL (≈ 28.4 µM) | – | 128 µg/mL (≈ 455 µM) | 64 µg/mL (≈ 228 µM) | – | – | – | – | – | – | – | – | – | 2
21 | O=[N+]([O-])c1ccc(COC(Cn2c[n+](Cc3ccc([N+](=O)[O-])cc3)cn2)c2ccc(F)cc2F)cc1.[Cl-] (stereo unspecified) | 16 µg/mL | 64 µg/mL | 32 µg/mL | – | 16 µg/mL | 8 µg/mL | – | – | – | – | – | – | – | – | – | –
22 | Fc1ccc(C(Cn2cncn2)OCCCCOC(Cn2cncn2)c2ccc(F)cc2F)c(F)c1 (stereo unspecified) | 128 µg/mL (≈ 254 µM) | 64 µg/mL (≈ 127 µM) | 128 µg/mL (≈ 254 µM) | – | 64 µg/mL (≈ 127 µM) | 128 µg/mL (≈ 254 µM) | – | – | – | – | – | – | – | – | – | –
23 | Fc1ccc(C(Cn2c[n+](Cc3ccc(Cl)c(Cl)c3)cn2)OCc2ccc(Cl)c(Cl)c2)c(F)c1.[Cl-] (stereo unspecified) | 64 µg/mL | 16 µg/mL | 32 µg/mL | – | 64 µg/mL | 32 µg/mL | – | – | – | – | – | – | – | – | – | –
24 | Fc1ccc(C(Cn2cncn2)OCCCCCCOC(Cn2cncn2)c2ccc(F)cc2F)c(F)c1 (stereo unspecified) | 256 µg/mL (≈ 481 µM) | 128 µg/mL (≈ 240 µM) | > 256 µg/mL | – | 256 µg/mL (≈ 481 µM) | 256 µg/mL (≈ 481 µM) | – | – | – | – | – | – | – | – | – | –
25 | Fc1ccc(C(Cn2cncn2)OCc2ccccc2Cl)c(F)c1 (stereo unspecified) | 8 µg/mL (≈ 22.9 µM) | 16 µg/mL (≈ 45.7 µM) | 8 µg/mL (≈ 22.9 µM) | – | 16 µg/mL (≈ 45.7 µM) | 8 µg/mL (≈ 22.9 µM) | – | – | – | – | – | – | – | – | – | –
26 | CCCCCCCCOC(Cn1cncn1)c1ccc(F)cc1F (stereo unspecified) | 16 µg/mL (≈ 47.4 µM) | 16 µg/mL (≈ 47.4 µM) | 16 µg/mL (≈ 47.4 µM) | – | 128 µg/mL (≈ 379 µM) | 4 µg/mL (≈ 11.9 µM) | – | – | – | – | – | – | – | – | – | –
27 | Fc1ccc(C(Cn2c[n+](Cc3ccc(Cl)cc3Cl)cn2)OCc2ccc(Cl)cc2Cl)c(F)c1.[Cl-] (stereo unspecified) | 32 µg/mL | 64 µg/mL | 8 µg/mL | – | 32 µg/mL | 16 µg/mL | – | – | – | – | – | – | – | – | – | –
